According to ChEMBL document CHEMBL1130090, “Antitumor agents. 174. 2',3',4',5,6,7-Substituted 2-phenyl-1,8-naphthyridin-4-ones: their synthesis, cytotoxicity, and inhibition of tubulin polymerization” (J Med Chem, 1997):

Tests used:
Format in all cases: functional
[1] = test system: MDA-MB-435; test: Concentration which reduced cell growth to 50 % of level against MDA-MB-435 breast cancer line; conditions: Homo sapiens
[2] = test system: OVCAR-3; test: Concentration which reduced cell growth to 50 % of level against OVCAR-3 ovarian cancer line; conditions: Homo sapiens
[3] = test system: Tumor Cell line; test: Cytotoxic effect in human tumor cell lines, tested by the National Cancer Institute; conditions: read-out: Average LogGI50 (converted)
[4] = target: Tubulin beta chain (Bos taurus, UniProt Q6B856); test: Inhibition of bovine tubulin polymerization
Sequence of Tubulin beta chain (Q6B856 whole entry): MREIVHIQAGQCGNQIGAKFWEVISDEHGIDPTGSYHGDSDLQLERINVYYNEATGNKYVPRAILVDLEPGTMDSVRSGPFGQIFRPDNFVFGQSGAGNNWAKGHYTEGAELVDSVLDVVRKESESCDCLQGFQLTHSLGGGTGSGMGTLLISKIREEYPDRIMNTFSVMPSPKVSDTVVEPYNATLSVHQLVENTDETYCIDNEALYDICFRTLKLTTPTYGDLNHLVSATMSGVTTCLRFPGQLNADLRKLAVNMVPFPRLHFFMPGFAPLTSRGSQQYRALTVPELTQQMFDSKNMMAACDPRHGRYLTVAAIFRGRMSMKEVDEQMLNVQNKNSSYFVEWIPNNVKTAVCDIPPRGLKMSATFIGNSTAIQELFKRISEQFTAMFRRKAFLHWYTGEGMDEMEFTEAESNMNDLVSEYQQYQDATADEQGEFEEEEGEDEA

[5] = test system: SF-295; test: Concentration which reduced cell growth to 50 % of level against SF-295 CNS cancer line; conditions: Homo sapiens
[6] = test system: HL-60; test: Concentration which reduced cell growth to 50 % of level against HL-60 (TB) leukemia cell line; conditions: Homo sapiens
[7] = test system: U-251; test: Concentration which reduced cell growth to 50 % of U251 cancer line; conditions: Homo sapiens
[8] = test system: NCI-H460; test: compound was tested for concentration which reduced cell growth to 50 % of level against NCI-H460 non -small-cell lung cancer cell line; conditions: Homo sapiens
[9] = test system: PC-3; test: Concentration which reduced cell growth to 50 % of level against PC-3 prostate cancer line; conditions: Homo sapiens
[10] = test system: MDA-N; test: Concentration which reduced cell growth to 50 % of level against MDA-N breast cancer line; conditions: Homo sapiens
[11] = test system: HCT-116; test: Concentration which reduced cell growth to 50 % of level against HCT116 colon cancer cell line; conditions: Homo sapiens
[12] = test system: SK-MEL-5; test: Concentration which reduced cell growth to 50 % of level against SK-MEL-5 melanoma cell line; conditions: Homo sapiens
[13] = test system: 786-0; test: Concentration which reduced cell growth to 50 % of level against 786-0 renal cancer line; conditions: Homo sapiens
[14] = target: Tubulin alpha chain (Sus scrofa) (UniProt P02550); test: Inhibition of colchicine binding and evaluated only when polymerization IC50 <=1 uM
Sequence of Tubulin alpha chain (Sus scrofa) (P02550 whole entry, looked up): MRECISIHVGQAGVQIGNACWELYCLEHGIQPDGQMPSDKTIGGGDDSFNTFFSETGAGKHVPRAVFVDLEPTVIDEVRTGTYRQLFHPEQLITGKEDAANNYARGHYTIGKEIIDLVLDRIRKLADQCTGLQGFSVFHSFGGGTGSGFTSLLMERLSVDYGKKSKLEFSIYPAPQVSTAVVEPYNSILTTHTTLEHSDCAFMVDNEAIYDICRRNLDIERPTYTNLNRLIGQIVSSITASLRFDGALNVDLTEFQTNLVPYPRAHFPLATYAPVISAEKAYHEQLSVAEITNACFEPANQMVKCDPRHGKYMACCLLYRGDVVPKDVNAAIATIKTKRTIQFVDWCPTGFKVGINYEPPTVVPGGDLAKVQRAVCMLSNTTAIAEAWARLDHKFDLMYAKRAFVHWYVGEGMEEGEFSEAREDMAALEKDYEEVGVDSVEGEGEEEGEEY
Summary of the method: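 Electrophoretically homogeneous bovine brain tubulin (1.0 µM) incubated 20 min at 37 °C with 5.0 µM [3H]colchicine and 5.0 µM inhibitor in 1.0 M monosodium glutamate (pH 6.6), 1 mM MgCl2, 0.1 mM GTP, 5% (v/v) DMSO. Mixtures filtered through two stacked DEAE-cellulose filters and washed with water. Bound radioactivity counted by liquid scintillation.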

[15] = test system: NCI-H460; test: Concentration which reduced cell growth to 50 % of level against NCI-H460 non -small-cell lung cancer cell line; conditions: Homo sapiens

**Q.** Which GI50 [1] does the source give for `COc1cccc(-c2cc(O)c3c(C)cc(C)nc3n2)c1` here?
**A.** < 0.01 µM

**Q.** What about the GI50 [2] of the same compound?
**A.** 0.251 µM

**Q.** What about the GI50 [3] of the same compound?
**A.** 0.646 µM

**Q.** What about the IC50 [4] of the same compound?
**A.** 0.88 µM

**Q.** And the GI50 [5]?
**A.** 0.417 µM

**Q.** What about the GI50 [6] of the same compound?
**A.** 0.174 µM

**Q.** And the GI50 [7]?
**A.** 0.17 µM

**Q.** And the GI50 [8]?
**A.** 0.447 µM

**Q.** And the GI50 [9]?
**A.** 0.309 µM

**Q.** And the GI50 [10]?
**A.** < 0.01 µM

**Q.** And the GI50 [11]?
**A.** 0.407 µM

**Q.** What about the GI50 [12] of the same compound?
**A.** 0.288 µM

**Q.** And the GI50 [13]?
**A.** 0.437 µM

**Q.** And the inhibition [14]?
**A.** 22%

**Q.** How did the GI50 [1] turn out when `Cc1cc(C)c2c(O)cc(-c3ccc(Cl)cc3)nc2n1` was run?
**A.** 4.07 µM

**Q.** What about the GI50 [2] of the same compound?
**A.** 18.2 µM

**Q.** What about the GI50 [3] of the same compound?
**A.** 19.5 µM

**Q.** What about the IC50 [4] of the same compound?
**A.** 32 µM

**Q.** And the GI50 [5]?
**A.** 16.2 µM

**Q.** And the GI50 [6]?
**A.** 25.1 µM

**Q.** What about the GI50 [7] of the same compound?
**A.** 30.2 µM

**Q.** What about the GI50 [8] of the same compound?
**A.** 22.4 µM

**Q.** What about the GI50 [9] of the same compound?
**A.** 6.31 µM

**Q.** What about the GI50 [10] of the same compound?
**A.** 3.63 µM

**Q.** What about the GI50 [11] of the same compound?
**A.** 14.8 µM

**Q.** What about the GI50 [12] of the same compound?
**A.** 14.1 µM

**Q.** And the GI50 [13]?
**A.** 21.4 µM

**Q.** With `COc1ccc(-c2cc(O)c3c(C)cc(C)nc3n2)cc1` as the compound, how does the GI50 [1] read?
**A.** 28.8 µM

**Q.** And the GI50 [2]?
**A.** 32.4 µM

**Q.** And the GI50 [3]?
**A.** 33.1 µM

**Q.** And the IC50 [4]?
**A.** > 40 µM

**Q.** What about the GI50 [5] of the same compound?
**A.** 42.7 µM

**Q.** What about the GI50 [6] of the same compound?
**A.** 15.5 µM

**Q.** And the GI50 [7]?
**A.** 91.2 µM

**Q.** What about the GI50 [8] of the same compound?
**A.** 40.7 µM

**Q.** And the GI50 [9]?
**A.** 24 µM

**Q.** And the GI50 [10]?
**A.** 33.1 µM

**Q.** And the GI50 [11]?
**A.** 36.3 µM

**Q.** And the GI50 [12]?
**A.** 17.8 µM

**Q.** And the GI50 [13]?
**A.** 58.9 µM

**Q.** For `COc1ccc(-c2cc(O)c3cc(C)cnc3n2)cc1`, which GI50 [1] is on record?
**A.** 1.82 µM

**Q.** And the GI50 [2]?
**A.** 2.95 µM

**Q.** What about the GI50 [3] of the same compound?
**A.** 6.17 µM

**Q.** And the IC50 [4]?
**A.** 7.7 µM

**Q.** And the GI50 [5]?
**A.** 5.25 µM

**Q.** And the GI50 [6]?
**A.** 2.29 µM

**Q.** What about the GI50 [7] of the same compound?
**A.** 4.17 µM

**Q.** What about the GI50 [8] of the same compound?
**A.** 4.07 µM

**Q.** And the GI50 [9]?
**A.** 5.37 µM

**Q.** What about the GI50 [10] of the same compound?
**A.** 1.7 µM

**Q.** And the GI50 [11]?
**A.** 4.17 µM

**Q.** What about the GI50 [12] of the same compound?
**A.** 3.72 µM

**Q.** And the GI50 [13]?
**A.** 5.13 µM

**Q.** How did the GI50 [1] turn out when `COc1cccc(-c2cc(O)c3cc(Cl)cnc3n2)c1` was run?
**A.** 0.0324 µM

**Q.** And the GI50 [2]?
**A.** 0.49 µM

**Q.** What about the GI50 [3] of the same compound?
**A.** 0.0977 µM

**Q.** And the IC50 [4]?
**A.** 0.73 µM

**Q.** What about the GI50 [5] of the same compound?
**A.** 0.0603 µM

**Q.** And the GI50 [6]?
**A.** 0.0269 µM

**Q.** And the GI50 [15]?
**A.** 0.0631 µM

**Q.** And the GI50 [7]?
**A.** 0.2 µM

**Q.** And the GI50 [9]?
**A.** 0.138 µM

**Q.** And the GI50 [10]?
**A.** 0.0316 µM

**Q.** And the GI50 [11]?
**A.** 0.12 µM

**Q.** And the GI50 [12]?
**A.** 0.126 µM

**Q.** And the GI50 [13]?
**A.** 0.427 µM

**Q.** What about the inhibition [14] of the same compound?
**A.** 35%

**Q.** `COc1cccc(-c2cc(O)c3cccnc3n2)c1` was tested. Which GI50 [1] did it give?
**A.** < 0.01 µM

**Q.** What about the GI50 [2] of the same compound?
**A.** 0.055 µM

**Q.** And the GI50 [3]?
**A.** 0.135 µM

**Q.** What about the IC50 [4] of the same compound?
**A.** 0.96 µM

**Q.** And the GI50 [5]?
**A.** 0.0525 µM

**Q.** And the GI50 [6]?
**A.** 0.0162 µM

**Q.** What about the GI50 [15] of the same compound?
**A.** 0.0912 µM

**Q.** What about the GI50 [7] of the same compound?
**A.** 0.055 µM

**Q.** What about the GI50 [9] of the same compound?
**A.** 0.0933 µM

**Q.** What about the GI50 [10] of the same compound?
**A.** < 0.01 µM

**Q.** And the GI50 [11]?
**A.** 0.0363 µM

**Q.** And the GI50 [12]?
**A.** 0.0537 µM

**Q.** What about the GI50 [13] of the same compound?
**A.** 0.0617 µM

**Q.** And the inhibition [14]?
**A.** 27%

**Q.** Which GI50 [1] does the source give for `COc1cccc(-c2cc(O)c3cc(C)cnc3n2)c1` here?
**A.** < 0.01 µM

**Q.** What about the GI50 [2] of the same compound?
**A.** 0.0417 µM

**Q.** What about the GI50 [3] of the same compound?
**A.** 0.0955 µM

**Q.** And the IC50 [4]?
**A.** 0.8 µM

**Q.** What about the GI50 [5] of the same compound?
**A.** 0.0372 µM

**Q.** And the GI50 [6]?
**A.** 0.0191 µM

**Q.** And the GI50 [15]?
**A.** 0.0437 µM

**Q.** What about the GI50 [7] of the same compound?
**A.** 0.0447 µM

**Q.** What about the GI50 [9] of the same compound?
**A.** 0.0427 µM

**Q.** And the GI50 [10]?
**A.** < 0.01 µM

**Q.** And the GI50 [11]?
**A.** 0.0224 µM

**Q.** And the GI50 [12]?
**A.** 0.0257 µM

**Q.** What about the GI50 [13] of the same compound?
**A.** 0.0372 µM

**Q.** What about the inhibition [14] of the same compound?
**A.** 31%

**Q.** What does the source list for `COc1cccc(-c2cc(O)c3c(C)ccnc3n2)c1`?
**A.** GI50 [1]: < 0.01 µM; GI50 [2]: 0.0257 µM; GI50 [3]: 0.0589 µM; IC50 [4]: 0.62 µM; GI50 [5]: 0.0288 µM; GI50 [6]: 0.0129 µM; GI50 [15]: 0.0479 µM; GI50 [7]: 0.0589 µM; GI50 [9]: 0.0263 µM; GI50 [10]: < 0.01 µM; GI50 [11]: 0.0447 µM; GI50 [12]: 0.0224 µM; GI50 [13]: 0.0513 µM; inhibition [14]: 28%

**Q.** What does the source list for `Cc1ccnc2nc(-c3ccc(F)cc3)cc(O)c12`?
**A.** GI50 [1]: 2.88 µM; GI50 [2]: 56.2 µM; GI50 [3]: 38 µM; IC50 [4]: 18 µM; GI50 [5]: 79.4 µM; GI50 [6]: 4.79 µM; GI50 [7]: 36.3 µM; GI50 [8]: 32.4 µM; GI50 [9]: 51.3 µM; GI50 [10]: 3.55 µM; GI50 [11]: 16.2 µM; GI50 [12]: 16.2 µM; GI50 [13]: 33.9 µM

**Q.** How did the GI50 [1] turn out when `COc1ccccc1-c1cc(O)c2c(C)ccnc2n1` was run?
**A.** 6.46 µM

**Q.** And the GI50 [2]?
**A.** 12.9 µM

**Q.** And the GI50 [3]?
**A.** 2.82 µM

**Q.** What about the IC50 [4] of the same compound?
**A.** 20 µM

**Q.** And the GI50 [5]?
**A.** 23.4 µM

**Q.** What about the GI50 [6] of the same compound?
**A.** 20.9 µM

**Q.** And the GI50 [7]?
**A.** 35.5 µM

**Q.** And the GI50 [8]?
**A.** 24 µM

**Q.** What about the GI50 [9] of the same compound?
**A.** 20.9 µM

**Q.** What about the GI50 [10] of the same compound?
**A.** 8.32 µM

**Q.** And the GI50 [11]?
**A.** 7.59 µM

**Q.** And the GI50 [12]?
**A.** 22.4 µM

**Q.** And the GI50 [13]?
**A.** 60.3 µM
